In ChEMBL document CHEMBL4196123, “Discovery of an Orally Bioavailable Dual PI3K/mTOR Inhibitor Based on Sulfonyl-Substituted Morpholinopyrimidines” (ACS Med Chem Lett, 2018):
Calls of active or inactive are those of the source. The rule behind the calls is not given here.

Experiments:
T47D = test: Antiproliferative activity against human T47D cells harboring PI3KCA H1047R mutant after 72 hrs by MTT assay; type: functional, cell-based
MCF7 = test: Antiproliferative activity against human MCF7 cells harboring PIK3CA E545K mutant after 72 hrs by MTT assay; type: functional, cell-based; conditions: MCF7, 72 h
[1] = Inhibition of PI3K in human PC3 cells assessed as reduction in AKT phosphorylation at Ser473 measured after 2 hrs by fluorescence assay; type: cell-based; conditions: PC-3, 2 h
[2] = biological target: PI3-kinase p110-alpha/p85-alpha (Homo sapiens, UniProt P42336); test: Inhibition of recombinant human full length N-terminal His-tagged p110alpha/p85alpha expressed in baculovirus expression system using PIP2 as substrate measured after 1 hr by Alexa633 Tracer-based fluorescence polarization assay
Method in brief: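 PI3Kα enzyme inhibition; IC50 is the mean of duplicate measurements.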

[3] = Intrinsic clearance in mouse liver microsomes at […] pretreated up to 45 mins followed by NADPH addition and measured by LC-MS/MS analysis; type: ADME, microsome; conditions: read-out: CLH
[4] = Intrinsic clearance in human liver microsomes at […] pretreated up to 45 mins followed by NADPH addition and measured by LC-MS/MS analysis; type: ADME, microsome; conditions: read-out: CLH
[5] = biological target: Serine/threonine-protein kinase ATR (Homo sapiens) (UniProt Q13535); test: Inhibition of ATR in human HT-29 cells assessed as reduction in camptothecin-induced Chk1 phosphorylation at Ser345 residue up to 10 uM pretreated for 1 hr followed by camptothecin addition; type: cell-based
Method in brief: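 HT-29 cells were pretreated with compound for 1 h, then exposed to camptothecin to induce DNA damage. ATR activity was read as phosphorylation of its substrate Chk1, with total Chk1 and β-actin as internal controls. […] served as reference inhibitor.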

[6] = biological target: Serine/threonine-protein kinase mTOR (Homo sapiens, UniProt P42345); test: Inhibition of recombinant human GST-tagged mTOR catalytic domain (1360 to 2549 residues) expressed in baculovirus expression system using GFP-4EBP1 as substrate measured after 1 hr by Lathascreen method
[7] = biological target: PI3-kinase p110-delta/p85-alpha (Homo sapiens, UniProt O00329); test: Inhibition of recombinant human full-length N-terminal His6-tagged p110delta/recombinant human full length p85alpha expressed in baculovirus infected Sf21 insect cells using PIP2 as substrate measured after 1 hr by Alexa633 Tracer-based fluorescence polarization assay
PI3K p110 beta/p85 alpha = PI3K p110 beta/p85 alpha (Homo sapiens, UniProt P42338); test: Inhibition of recombinant human full-length N-terminal His6-tagged p110beta/recombinant human full length p85alpha expressed in baculovirus infected Sf21 insect cells using PIP2 as substrate measured after 1 hr by Alexa633 Tracer-based fluorescence polarization assay
Mus musculus = test: Toxicity in Balb/c nu/nu mouse xenografted with human HT-29 cells harboring PIK3CA P449T mutant assessed as body weight loss at 60 mg/kg, po administered daily via gavage for 10 days relative to control; conditions: in vivo, 240 h
HUVEC = test: Cytotoxicity against HUVEC after 72 hrs by MTT assay; type: cell-based; conditions: Homo sapiens
HT-29 [8] = test: Cell cycle arrest in human HT-29 cells assessed as accumulation at G2/M phase at 0.111 to 3 uM after 24 hrs by propidium iodide staining based flow cytometry; type: functional
HT-29 [9] = test: Antitumor activity against human HT-29 cells harboring PIK3CA P449T mutant xenografted in Balb/c nu/nu mouse assessed as tumor growth inhibition at 30 mg/kg, po administered daily via gavage for 27 days relative to control; type: functional; conditions: HT-29, po, 648 h, read-out: TGI
Method in brief: (§1)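 Balb/c nu/nu mice carrying HT-29 xenografts were dosed by daily oral gavage for 27 days, starting when mean tumor size was about 240 mm³; vehicle group as control. Tumor volume estimated over time, and TGI calculated after 27 days. Mean ± SEM, n = 6. Dunnett's multiple comparison test.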

HT-29 [10] = test: Antitumor activity against human HT-29 cells harboring PIK3CA P449T mutant xenografted in Balb/c nu/nu mouse assessed as tumor growth inhibition at 15 mg/kg, po administered daily via gavage for 27 days relative to control; type: functional; conditions: HT-29, po, 648 h, read-out: TGI; method in brief: as §1

Sequence of Serine/threonine-protein kinase ATR (Homo sapiens) (Q13535 whole entry, looked up): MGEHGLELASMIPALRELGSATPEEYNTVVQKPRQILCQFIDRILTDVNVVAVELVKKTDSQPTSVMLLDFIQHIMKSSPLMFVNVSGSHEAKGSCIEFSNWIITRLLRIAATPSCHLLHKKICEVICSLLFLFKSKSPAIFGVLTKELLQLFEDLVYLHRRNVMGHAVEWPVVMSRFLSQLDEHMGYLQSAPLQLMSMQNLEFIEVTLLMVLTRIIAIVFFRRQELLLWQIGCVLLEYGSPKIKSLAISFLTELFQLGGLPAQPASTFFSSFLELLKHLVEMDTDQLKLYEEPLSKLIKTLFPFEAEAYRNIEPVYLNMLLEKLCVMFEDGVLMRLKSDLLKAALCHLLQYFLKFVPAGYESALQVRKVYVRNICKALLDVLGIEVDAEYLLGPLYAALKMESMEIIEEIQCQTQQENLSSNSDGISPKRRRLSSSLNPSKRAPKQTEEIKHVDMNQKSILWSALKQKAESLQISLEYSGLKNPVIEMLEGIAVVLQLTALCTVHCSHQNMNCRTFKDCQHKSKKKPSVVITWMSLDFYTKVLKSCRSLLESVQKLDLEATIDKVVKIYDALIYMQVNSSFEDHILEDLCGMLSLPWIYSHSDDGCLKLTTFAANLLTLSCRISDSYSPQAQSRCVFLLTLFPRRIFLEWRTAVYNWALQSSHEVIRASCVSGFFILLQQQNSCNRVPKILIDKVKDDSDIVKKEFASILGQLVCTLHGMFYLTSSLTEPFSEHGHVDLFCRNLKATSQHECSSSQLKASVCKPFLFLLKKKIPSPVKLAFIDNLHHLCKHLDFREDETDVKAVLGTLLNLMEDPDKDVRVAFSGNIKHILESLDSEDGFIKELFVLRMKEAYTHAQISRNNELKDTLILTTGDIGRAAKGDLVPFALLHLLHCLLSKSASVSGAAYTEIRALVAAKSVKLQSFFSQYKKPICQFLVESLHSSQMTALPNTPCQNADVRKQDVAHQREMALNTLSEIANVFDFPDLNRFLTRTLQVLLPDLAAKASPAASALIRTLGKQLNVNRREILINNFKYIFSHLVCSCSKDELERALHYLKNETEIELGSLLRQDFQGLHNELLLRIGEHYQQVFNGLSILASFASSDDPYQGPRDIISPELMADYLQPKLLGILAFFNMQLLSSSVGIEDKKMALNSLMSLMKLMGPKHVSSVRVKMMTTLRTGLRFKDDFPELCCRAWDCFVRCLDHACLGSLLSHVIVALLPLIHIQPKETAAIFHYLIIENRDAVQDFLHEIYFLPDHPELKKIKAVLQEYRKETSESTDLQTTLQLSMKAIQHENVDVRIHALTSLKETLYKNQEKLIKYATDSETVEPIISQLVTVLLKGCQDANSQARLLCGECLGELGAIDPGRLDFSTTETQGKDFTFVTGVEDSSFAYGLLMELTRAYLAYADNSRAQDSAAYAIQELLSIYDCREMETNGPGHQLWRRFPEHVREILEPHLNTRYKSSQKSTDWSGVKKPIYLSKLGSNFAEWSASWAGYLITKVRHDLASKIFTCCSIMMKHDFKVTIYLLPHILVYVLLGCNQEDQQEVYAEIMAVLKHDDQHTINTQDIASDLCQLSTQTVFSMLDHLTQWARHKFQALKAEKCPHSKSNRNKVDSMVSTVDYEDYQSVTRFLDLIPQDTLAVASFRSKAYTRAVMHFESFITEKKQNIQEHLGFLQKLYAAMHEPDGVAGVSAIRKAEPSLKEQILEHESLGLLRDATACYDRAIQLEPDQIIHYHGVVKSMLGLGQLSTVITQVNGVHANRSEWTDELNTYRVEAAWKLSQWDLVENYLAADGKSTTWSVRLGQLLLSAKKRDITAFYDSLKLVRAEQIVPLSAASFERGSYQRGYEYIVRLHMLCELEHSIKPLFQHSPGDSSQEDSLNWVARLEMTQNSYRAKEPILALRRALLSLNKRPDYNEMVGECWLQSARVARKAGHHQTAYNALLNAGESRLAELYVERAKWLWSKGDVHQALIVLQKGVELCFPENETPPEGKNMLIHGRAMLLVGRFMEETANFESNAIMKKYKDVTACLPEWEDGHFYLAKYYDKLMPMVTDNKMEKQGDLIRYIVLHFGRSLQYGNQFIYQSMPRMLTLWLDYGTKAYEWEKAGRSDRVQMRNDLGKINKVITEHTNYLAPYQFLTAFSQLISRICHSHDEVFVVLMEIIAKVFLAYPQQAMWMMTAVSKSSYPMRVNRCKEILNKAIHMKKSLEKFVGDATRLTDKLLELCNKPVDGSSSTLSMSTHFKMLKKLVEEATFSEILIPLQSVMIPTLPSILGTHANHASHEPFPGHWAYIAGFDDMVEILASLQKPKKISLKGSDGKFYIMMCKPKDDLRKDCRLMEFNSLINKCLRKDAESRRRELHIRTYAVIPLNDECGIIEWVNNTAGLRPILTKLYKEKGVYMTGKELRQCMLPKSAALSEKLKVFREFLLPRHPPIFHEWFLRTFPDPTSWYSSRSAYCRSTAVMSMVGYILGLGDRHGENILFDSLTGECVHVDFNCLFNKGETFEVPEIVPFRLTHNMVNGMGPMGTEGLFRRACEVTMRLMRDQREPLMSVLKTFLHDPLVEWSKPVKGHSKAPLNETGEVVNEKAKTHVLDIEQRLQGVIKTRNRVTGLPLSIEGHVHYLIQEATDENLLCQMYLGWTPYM
Sequence of PI3-kinase p110-alpha/p85-alpha (P27986 whole entry): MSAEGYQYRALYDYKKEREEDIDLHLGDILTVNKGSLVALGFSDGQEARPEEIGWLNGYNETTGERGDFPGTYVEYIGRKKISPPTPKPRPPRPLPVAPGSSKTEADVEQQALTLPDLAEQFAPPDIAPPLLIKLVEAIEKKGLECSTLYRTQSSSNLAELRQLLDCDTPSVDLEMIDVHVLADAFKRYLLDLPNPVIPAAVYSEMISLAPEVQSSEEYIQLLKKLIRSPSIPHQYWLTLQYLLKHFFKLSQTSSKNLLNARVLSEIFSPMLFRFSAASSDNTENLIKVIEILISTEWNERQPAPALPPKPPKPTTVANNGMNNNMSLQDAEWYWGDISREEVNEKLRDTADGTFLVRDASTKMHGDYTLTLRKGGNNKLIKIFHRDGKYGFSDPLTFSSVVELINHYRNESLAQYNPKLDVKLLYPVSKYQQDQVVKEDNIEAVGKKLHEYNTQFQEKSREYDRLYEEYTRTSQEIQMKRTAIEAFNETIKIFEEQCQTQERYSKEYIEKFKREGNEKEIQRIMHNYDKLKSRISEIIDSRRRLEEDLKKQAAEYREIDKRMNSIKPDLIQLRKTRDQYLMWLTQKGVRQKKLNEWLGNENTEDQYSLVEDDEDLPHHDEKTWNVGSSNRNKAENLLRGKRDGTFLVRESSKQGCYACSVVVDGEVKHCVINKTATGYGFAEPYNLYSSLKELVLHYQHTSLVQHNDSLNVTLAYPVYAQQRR
Sequence of PI3-kinase p110-alpha/p85-alpha (P42336 whole entry): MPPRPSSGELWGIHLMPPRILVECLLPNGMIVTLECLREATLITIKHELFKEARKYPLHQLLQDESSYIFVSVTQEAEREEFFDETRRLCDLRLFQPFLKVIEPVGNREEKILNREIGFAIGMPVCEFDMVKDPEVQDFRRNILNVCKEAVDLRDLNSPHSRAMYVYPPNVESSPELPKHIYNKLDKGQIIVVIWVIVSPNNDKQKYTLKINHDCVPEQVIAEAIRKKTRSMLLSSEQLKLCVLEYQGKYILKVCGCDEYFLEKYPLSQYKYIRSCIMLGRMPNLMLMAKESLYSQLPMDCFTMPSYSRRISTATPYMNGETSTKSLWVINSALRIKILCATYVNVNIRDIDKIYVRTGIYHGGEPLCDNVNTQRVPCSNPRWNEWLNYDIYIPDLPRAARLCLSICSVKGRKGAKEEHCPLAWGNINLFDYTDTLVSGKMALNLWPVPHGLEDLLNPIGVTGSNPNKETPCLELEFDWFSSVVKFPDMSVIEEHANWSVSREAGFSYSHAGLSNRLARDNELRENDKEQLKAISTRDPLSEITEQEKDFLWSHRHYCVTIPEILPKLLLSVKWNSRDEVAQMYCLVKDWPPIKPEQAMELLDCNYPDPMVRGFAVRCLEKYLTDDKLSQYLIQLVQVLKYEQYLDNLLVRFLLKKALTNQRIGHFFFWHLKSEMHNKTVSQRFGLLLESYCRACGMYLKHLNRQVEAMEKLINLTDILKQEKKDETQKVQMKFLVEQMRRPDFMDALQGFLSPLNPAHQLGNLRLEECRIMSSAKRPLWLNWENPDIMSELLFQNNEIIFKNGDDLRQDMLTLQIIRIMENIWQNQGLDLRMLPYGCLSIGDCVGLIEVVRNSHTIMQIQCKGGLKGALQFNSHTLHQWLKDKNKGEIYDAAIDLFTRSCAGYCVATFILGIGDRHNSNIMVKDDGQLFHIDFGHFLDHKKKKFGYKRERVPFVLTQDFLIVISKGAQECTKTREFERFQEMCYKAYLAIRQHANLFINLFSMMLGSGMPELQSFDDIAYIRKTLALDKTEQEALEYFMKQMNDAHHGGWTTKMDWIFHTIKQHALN

| Compound | IC50 (T47D) [nM] | IC50 (MCF7) [nM] | IC50 [1] [nM] | IC50 [2] [nM] | also measured |
| --- | --- | --- | --- | --- | --- |
| CCS(=O)(=O)C(C)(C)c1cc(-c2cnc(N)cc2C(F)(F)F)nc(N2CCOCC2)n1 | 552 | 512 | 947 | 40 |  |
| CS(=O)(=O)C1(c2cc(-c3cnc(N)cc3C(F)(F)F)nc(N3CCOCC3)n2)CC1 |  |  |  |  | CLint scaled [3]: 185 mL/min/kg; CLint scaled [4]: 9.86 mL/min/kg; inhibition [5]: inactive; IC50 [6]: 1680 nM |
| CS(=O)(=O)C(F)(F)c1cc(-c2cnc(N)cc2C(F)(F)F)nc(N2CCOCC2)n1 | 513 | 408 | 846 | 25 |  |
| CS(=O)(=O)C1(c2cc(-c3cnc(N)cc3C(F)(F)F)nc(N3CCOCC3)n2)CCCCC1 |  |  |  | 321 |  |
| CS(=O)(=O)Cc1cc(-c2cnc(N)cc2C(F)(F)F)nc(N2CCOCC2)n1 | 1670 | 1510 | 3010 |  | inhibition [5]: inactive; IC50 [6]: 14000 nM |
| Nc1cc(C(F)(F)F)c(-c2cc(C3(S(=O)(=O)c4ccc(F)cc4)CC3)nc(N3CCOCC3)n2)cn1 | 619 | 572 | 1280 | 57 |  |
| CC(C)(c1cc(-c2cnc(N)cc2C(F)(F)F)nc(N2CCOCC2)n1)S(=O)(=O)c1ccccc1 | 478 | 897 | 1550 | 9 |  |
| CS(=O)(=O)C(F)c1cc(-c2cnc(N)cc2C(F)(F)F)nc(N2CCOCC2)n1 (configuration not stated) | 1160 | 1140 | 2450 | 56 |  |
| CC(C)C(c1cc(-c2cnc(N)cc2C(F)(F)F)nc(N2CCOCC2)n1)S(C)(=O)=O (configuration not stated) |  |  |  | 218 |  |
| CC(C)S(=O)(=O)C(C)(C)c1cc(-c2cnc(N)cc2C(F)(F)F)nc(N2CCOCC2)n1 | 1060 | 599 | 1180 | 65 |  |
| C[C@@H]1COCCN1c1nc(-c2cnc(N)cc2C(F)(F)F)cc(C2(S(C)(=O)=O)CC2)n1 |  |  |  | 223 |  |

More lines, main results first:

| IC50 (T47D) [nM] | IC50 (MCF7) [nM] | IC50 [1] [nM] | IC50 [2] [nM] | Compound | also measured |
| --- | --- | --- | --- | --- | --- |
| 58 | 224 | 312 |  | CC(C)(c1cc(-c2cnc(N)cc2C(F)(F)F)nc(N2CCOCC2)n1)S(C)(=O)=O |  |
| 218 | 340 | 384 |  | CS(=O)(=O)C1(c2cc(-c3cnc(N)cc3C(F)(F)F)nc(N3CCOCC3)n2)CCCC1 |  |
| 129 | 112 | 546 | 9 to 16 | C[C@H]1COCCN1c1nc(-c2cnc(N)cc2C(F)(F)F)cc(C2(S(C)(=O)=O)CC2)n1 | IC50 [7]: 197 nM; IC50 (PI3K p110 beta/p85 alpha): 264 nM; inhibition [5]: inactive; IC50 [6]: 2120 nM |
| 225 | 295 | 301 |  | CCS(=O)(=O)C1(c2cc(-c3cnc(N)cc3C(F)(F)F)nc(N3CCOCC3)n2)CC1 |  |
| 286 | 206 | 365 |  | Nc1cc(C(F)(F)F)c(-c2cc(N3CCOCC3)nc(N3CCOCC3)n2)cn1 [BUPARLISIB] | Activity (Mus musculus): > 25%; CLint scaled [3]: 151 mL/min/kg; IC50 (HUVEC): 886 nM; CLint scaled [4]: 10.9 mL/min/kg; Activity (HT-29 [8]): Active; inhibition in vivo at 30 mg/kg (HT-29 [9]): 55.7%; inhibition in vivo at 15 mg/kg (HT-29 [10]): 39.4%; inhibition [5]: inactive |
| 138 | 134 | 248 | 15 | CS(=O)(=O)C1(c2cc(-c3cnc(N)cc3C(F)(F)F)nc(N3CCOCC3)n2)CCC1 |  |
| 93 | 78 | 184 | 6 | C[C@H]1COCCN1c1nc(-c2cnc(N)cc2C(F)(F)F)cc(C2(S(C)(=O)=O)CCC2)n1 |  |
| 123 | 104 | 215 | 66 | CC(C)(c1cc(-c2cnc(N)cc2F)nc(N2CCOCC2)n1)S(C)(=O)=O | CLint scaled [3]: 40 to 140 mL/min/kg; CLint scaled [4]: 5 to 16 mL/min/kg |
| 242 | 286 | 606 | 14 | Nc1cc(C(F)(F)F)c(-c2cc(C3(S(=O)(=O)c4cccc(F)c4)CC3)nc(N3CCOCC3)n2)cn1 |  |
| 139 | 159 | 674 | 22 | C[C@H]1COCCN1c1nc(-c2cnc(N)cc2C(F)(F)F)cc(C2(S(C)(=O)=O)CCCC2)n1 |  |
| 33 | 15 | 121 | 20 | C[C@H]1COCCN1c1nc(-c2cnc(N)cc2F)cc(C(C)(C)S(C)(=O)=O)n1 | CLint scaled [3]: 40 to 140 mL/min/kg; CLint scaled [4]: 5 to 16 mL/min/kg |
| 324 | 513 | 668 |  | Nc1cc(C(F)(F)F)c(-c2cc(C3(S(=O)(=O)c4ccccc4)CC3)nc(N3CCOCC3)n2)cn1 |  |
| 160 | 437 | 430 | 58 | CC(C)S(=O)(=O)C1(c2cc(-c3cnc(N)cc3C(F)(F)F)nc(N3CCOCC3)n2)CC1 |  |
| 175 | 214 | 306 |  | C[C@H]1COCCN1c1nc(-c2cnc(N)cc2C(F)(F)F)cc(C(C)(C)S(C)(=O)=O)n1 |  |
| 62 | 27 | 369 | 41 | CS(=O)(=O)C1(c2cc(-c3cnc(N)cc3F)nc(N3CCOCC3)n2)CC1 | CLint scaled [3]: 40 to 140 mL/min/kg; CLint scaled [4]: 5 to 16 mL/min/kg |
| 129 | 184 | 367 | 7 | Nc1cc(C(F)(F)F)c(-c2cc(C3(S(=O)(=O)c4ccccc4F)CC3)nc(N3CCOCC3)n2)cn1 |  |
